Source: ChEMBL document CHEMBL2069233, “New hypotheses for the binding mode of 4- and 7-substituted indazoles in the active site of neuronal nitric oxide synthase” (Bioorg Med Chem, 2012)

How the values were obtained:
[1] = target: Nitric oxide synthase 1 (Rattus norvegicus) (UniProt P29476); test: Inhibition of nNOS in rat cerebellum homogenates assessed as reduction in conversion of L-[3H]arginine to L-[3H]citrulline at 100 uM; format: tissue-based
[2] = target: Nitric oxide synthase 1 (Rattus norvegicus, UniProt P29476); test: Inhibition of nNOS in rat cerebellum homogenates assessed as reduction in conversion of L-[3H]arginine to L-[3H]citrulline; format: tissue-based
Sequence of Nitric oxide synthase 1 (P29476 whole entry): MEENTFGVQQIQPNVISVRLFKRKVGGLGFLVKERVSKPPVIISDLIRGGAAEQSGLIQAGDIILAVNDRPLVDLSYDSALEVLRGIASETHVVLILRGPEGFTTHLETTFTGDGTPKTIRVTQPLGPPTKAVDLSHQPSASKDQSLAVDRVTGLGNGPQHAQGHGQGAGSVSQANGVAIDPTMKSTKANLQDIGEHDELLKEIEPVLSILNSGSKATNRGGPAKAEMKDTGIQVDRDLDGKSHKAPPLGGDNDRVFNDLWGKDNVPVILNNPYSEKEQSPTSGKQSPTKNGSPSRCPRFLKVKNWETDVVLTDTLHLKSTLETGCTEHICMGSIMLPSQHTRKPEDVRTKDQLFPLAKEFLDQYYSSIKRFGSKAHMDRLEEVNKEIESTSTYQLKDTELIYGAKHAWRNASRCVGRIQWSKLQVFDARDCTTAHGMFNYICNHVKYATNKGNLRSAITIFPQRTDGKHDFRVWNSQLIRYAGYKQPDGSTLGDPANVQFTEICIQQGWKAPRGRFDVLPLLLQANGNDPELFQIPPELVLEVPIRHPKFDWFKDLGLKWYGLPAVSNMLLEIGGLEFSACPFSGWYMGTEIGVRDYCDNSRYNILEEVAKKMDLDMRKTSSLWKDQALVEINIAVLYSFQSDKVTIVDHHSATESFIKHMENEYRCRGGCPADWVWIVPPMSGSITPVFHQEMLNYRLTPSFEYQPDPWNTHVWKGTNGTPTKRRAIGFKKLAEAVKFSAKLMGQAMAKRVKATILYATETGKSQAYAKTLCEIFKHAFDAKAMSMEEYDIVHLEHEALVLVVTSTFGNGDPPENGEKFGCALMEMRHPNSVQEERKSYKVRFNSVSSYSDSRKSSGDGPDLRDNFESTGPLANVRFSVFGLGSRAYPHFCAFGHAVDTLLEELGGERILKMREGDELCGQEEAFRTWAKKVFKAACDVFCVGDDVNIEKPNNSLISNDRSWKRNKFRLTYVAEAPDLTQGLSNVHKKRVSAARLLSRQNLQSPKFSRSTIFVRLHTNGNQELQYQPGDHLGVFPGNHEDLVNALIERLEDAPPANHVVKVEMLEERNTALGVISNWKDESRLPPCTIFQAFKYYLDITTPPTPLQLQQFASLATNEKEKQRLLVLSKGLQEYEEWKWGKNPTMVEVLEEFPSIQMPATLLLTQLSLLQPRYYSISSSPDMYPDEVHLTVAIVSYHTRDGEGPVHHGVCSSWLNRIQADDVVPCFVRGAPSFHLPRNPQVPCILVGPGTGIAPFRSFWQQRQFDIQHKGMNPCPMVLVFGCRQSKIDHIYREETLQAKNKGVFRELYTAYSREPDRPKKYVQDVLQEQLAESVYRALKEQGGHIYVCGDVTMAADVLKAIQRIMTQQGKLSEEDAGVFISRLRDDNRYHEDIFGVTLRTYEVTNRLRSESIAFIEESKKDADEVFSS
How it was run: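 Rat cerebellum homogenate as nNOS source; L-[3H]arginine to L-[3H]citrulline conversion with 1 mM CaCl2, 200 μM β-NADPH, 0.88 μM L-arginine plus 0.12 μM L-[3H]arginine, 15 min at 37 °C. Compounds in DMSO 0.4%, tested at 0.01, 0.1, 1, 10 and 100 μM. IC50 taken from inhibition curves, mean ± sem over 3–7 experiments.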

Sequence of Nitric oxide synthase 1 (Rattus norvegicus) (P29476 whole entry): as above

SMILES	inhibition [1] [%]	IC50 [2] [µM]
Cn1ncc2c(Br)cccc21	75	28.2
Cn1cc2c([N+](=O)[O-])cccc2n1	34	> 100
CCn1cc2c([N+](=O)[O-])cccc2n1	34	> 100
CCn1ncc2c([N+](=O)[O-])cccc21	67	51.7
CCn1ncc2c(Br)cccc21	61	72.5
N#Cc1cccc2[nH]ncc12	63	42.5
CCn1cc2c(Br)cccc2n1	0	> 100
Cn1cc2c(Br)cccc2n1	19	> 100
Cn1ncc2c([N+](=O)[O-])cccc21	86	10.6
